Results as given in the array DNA melting data of Ke et al. (doi:10.1101/2024.01.08.574731).

Key:
[1] = melting temperature; fluorescence melt of hairpins on a sequencing array, two-state fit, raised by 9.35 °C to match UV melts; settings: sodium 0.088 M
Procedure, shortened: (§1)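 Melting temperature and folding enthalpy were derived from bootstrapped two-state fits. The fitted temperatures were raised by 9.35 °C to agree with UV melts, and four replicates were combined by inverse variance. The underlying data were Cy3 fluorescence images of library hairpins, with annealed Cy3 and quencher oligos, on a sequenced MiSeq flow cell in 50 mM Na-HEPES pH 8.0, 25 mM NaCl, taken in 2.5 °C steps up to 60 °C, normalised to pre-quench Cy3 and to control constructs.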

[2] = folding enthalpy; higher = less favourable; fluorescence melt of hairpins on a sequencing array, two-state fit; settings: sodium 0.088 M
Procedure, shortened: as §1

Sequence | Tm [1] | folding enthalpy [2]
GATCGTTGTAACGATC ((((((....)))))) | 58.4 °C | -48.8 kcal/mol
GTCATTGGAAACAATGGC (.(((((....))))).) | 47.6 °C | -28.6 kcal/mol
GTATGCGGAAACGTATGC (.((.((....)).)).) | 32.2 °C | -18 kcal/mol
GTGACCCGAAAGGGACAC (((.(((....))).))) | 61.8 °C | -40.2 kcal/mol
GACTCCGGAAACAGAGTC (((((.(....).))))) | 40.1 °C | -36.5 kcal/mol
CGACCGGAAACGGAATCG ((((((....)))..))) | 35.7 °C | -14.3 kcal/mol
GCGTTGGGAAACTGACGC ((((..(....)..)))) | 49.7 °C | -35.3 kcal/mol
GCCCTCCGAAAGGATGGC (((.(((....))).))) | 55 °C | -37.5 kcal/mol
GCTCATGGAAACACGAGC ((((.((....)).)))) | 42.6 °C | -38.1 kcal/mol
GTCGCTGGAAACGGCGAC (((((.(....).))))) | 65.7 °C | -43.8 kcal/mol
GCGACGGCTCGC ((((....)))) | 49.5 °C | -13.3 kcal/mol
GCGTAGCGAAAGCTTTGC ((..(((....)))..)) | 42.9 °C | -7.28 kcal/mol
GATCGCCTGGCGATC ((((((...)))))) | 67.9 °C | -35.7 kcal/mol
GAATTGACGAAAGTCTTC (((..(((....)))))) | 29.6 °C | -11.6 kcal/mol
GCGAGTATTCGC ((((....)))) | 57.2 °C | -26.6 kcal/mol
GTTGTTCCGAAAGGAAAC (((..(((....)))))) | 49.1 °C | -20.5 kcal/mol
GGTTCTCCGAAAGGAACC (((..(((....)))))) | 42.9 °C | -20.8 kcal/mol
GGTACCGCGAAAGCGACC (((..(((....)))))) | 28.1 °C | -10.2 kcal/mol
GATCAGAAATCTGATC ((((((....)))))) | 46 °C | -35.2 kcal/mol
GTTATTGGAAACGATAAC (((((.(....).))))) | 38.7 °C | -21.5 kcal/mol
GCGGTGAGCCGC ((((....)))) | 66.8 °C | -23 kcal/mol
GATAATGGAAACATTACC (.(((((....))))).) | 22.6 °C | -9.26 kcal/mol
GCGTTCTAACGC ((((....)))) | 58.5 °C | -25.8 kcal/mol

Sequence | Tm [1] | folding enthalpy [2]
GCATTCGAAAGAAATGC ((((((....))).))) | 49 °C | -30.4 kcal/mol
GGCGCTTCGAAAGAAGCC (((..(((....)))))) | 47.8 °C | -9.84 kcal/mol
GGACGCGAAAGCGAGTCC ((((((....)))..))) | 55.4 °C | -21 kcal/mol
GATCTCATTTGAGATC ((((((....)))))) | 55.5 °C | -37.4 kcal/mol
GAGCAGGGAAACCCGCTC ((((.((....)).)))) | 51.4 °C | -34.2 kcal/mol
GCGCACGAAAGTGCACGC ((((((....)))..))) | 61.1 °C | -14.6 kcal/mol
GGCATTGGAAACAACGCC (((.(((....))).))) | 44.6 °C | -34.4 kcal/mol
GCAACGCGAAAGCTTCGC ((.(.((....)).).)) | 30 °C | -8.73 kcal/mol
GGTCCACCGAAAGGTACC (((..(((....)))))) | 29.2 °C | -11.9 kcal/mol
GCAGGAGGAAACTCCTAC (.(((((....))))).) | 37.8 °C | -15.2 kcal/mol
GACGCAGCGAAAGCTGTC (((..(((....)))))) | 33.5 °C | -7.32 kcal/mol
GGATGCGGAAACGTATCC ((((.((....)).)))) | 52.6 °C | -46.7 kcal/mol
GCCAATGCGAAAGCAGGC (((..(((....)))))) | 53 °C | -21.7 kcal/mol
CGGACGGAAACGTCCCCG ((((((....)))..))) | 34.7 °C | -7.24 kcal/mol
GTGACCGAAAGGTTACAC ((((((....)))..))) | 49.8 °C | -16.6 kcal/mol
GATGACGAAAGTCTATC ((((((....))).))) | 39 °C | -16.4 kcal/mol
GTAATCGAAAGATGGTAC ((((((....)))..))) | 25 °C | -12.8 kcal/mol
AGTTCGAAAGAACT (((((....))))) | 55.4 °C | -20.8 kcal/mol
GGAGCTGGAAACAGCCCC ((.((((....)))).)) | 54.3 °C | -24.2 kcal/mol
GCCCCGCGAAAGCTGCGC ((.(.((....)).).)) | 36.6 °C | -13.6 kcal/mol
GGGAAAGGAAACTTTCCC (((((((....))))))) | 57.7 °C | -47 kcal/mol
CGGAGCGGAAACGCCCCG (((.(((....))).))) | 55.8 °C | -30.8 kcal/mol
GTTCCCGAAAGGGCAAAC ((((((....)))..))) | 28.9 °C | -9.62 kcal/mol

Sequence | Tm [1] | folding enthalpy [2]
GATCGGAGTCCCGATC ((((((....)))))) | 55.3 °C | -33.8 kcal/mol
GGTATACGAAAGTAGACC (((.(((....))).))) | 52.1 °C | -50.9 kcal/mol
GCTCGGCGAAAGCCTCGC ((..(((....)))..)) | 48.7 °C | -14.4 kcal/mol
GTTGTCGAAAGACGAAAC ((((((....)))..))) | 29.1 °C | -9.08 kcal/mol
GTGGCTGGAAACAGTCGC (.(.(((....))).).) | 47 °C | -24.6 kcal/mol
GGTAATCGAAAGATAACC (((.(((....))).))) | 41.7 °C | -26.3 kcal/mol
GACGGAGGAAACTCCATC ((.((((....)))).)) | 33.6 °C | -16.8 kcal/mol
GTGGCCGAAAGGCGACAC ((((((....)))..))) | 57.4 °C | -14 kcal/mol
GGTTGAACGAAAGTTACC (((..(((....)))))) | 31.1 °C | -13.2 kcal/mol
GATCATATTGATGATC ((((((....)))))) | 47.3 °C | -31.9 kcal/mol
GATCTCGTAAGAGATC ((((((....)))))) | 68.4 °C | -35.3 kcal/mol
GAGCTGGGAAACCAACTC (((.(((....))).))) | 39.9 °C | -32 kcal/mol
GATCAAGACTTGATC ((((((...)))))) | 43.4 °C | -32.4 kcal/mol
GCAAGGCGAAAGCGTTGC ((((.((....)).)))) | 67.2 °C | -33.1 kcal/mol
GCTAGCGAAAGCTCCAGC ((((((....)))..))) | 33.1 °C | -10.8 kcal/mol
GCACCAACGAAAGTTTGC (((..(((....)))))) | 27.9 °C | -13.5 kcal/mol
GCTCGCTCGAAAGAGAGC (((..(((....)))))) | 48.6 °C | -20.8 kcal/mol
GCGAGCGAAAGCTCCCGC ((((((....)))..))) | 42.4 °C | -11.6 kcal/mol
GATCTCTGAGGAGATC ((((((....)))))) | 55.8 °C | -43.4 kcal/mol
GGATCCGAAAGGACTCC ((((((....))).))) | 47.4 °C | -23.9 kcal/mol
GGTGCTCCGAAAGGAACC (((..(((....)))))) | 32.5 °C | -11.3 kcal/mol
GATCGTGAGCACGATC ((((((....)))))) | 55.9 °C | -37.1 kcal/mol
GGTGAGGGAAACTTCACC (((((.(....).))))) | 46.8 °C | -32.1 kcal/mol
